Measurements: ChEMBL document CHEMBL4689842, “EUbOPEN Chemogenomics Library wave 1” (2021)
Where “and” joins values, the source holds several entries; their conditions need not be identical. Identical values can stand only once.

Legend:
Format in all cases: toxicity, cell-based
Fibroblast [1] = assay: Multiplex assay against human fibroblast; settings: 10 µM, compound concentration 10 uM
Outline: (§1)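 At seeding, live cells were stained with Hoechst33342, BioTracker Green Microtubule Cytoskeleton Dye, MitoTracker Red and Annexin V Alexa Fluor 680. After compound addition they were imaged on a CQ1 microscope at 37°C and 5% CO2, and CellPathfinder machine-learning gating sorted them into Hoechst high-intensity objects or normal cells, with normal cells further split into healthy, pyknosed or fragmented nuclei and pyknosed cells into mitotic or apoptotic. Tubulin, mitochondrial-mass and membrane-permeability phenotypes are given as per cents of cells with healthy nuclei.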

HEK-293T [2] = assay: Multiplex assay against HEK293T; settings: human, 10 µM, compound concentration 10 uM; outline: as §1;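 for Population Tubulin-Different-Phenotype (%): share of the cells with healthy nuclei that show this phenotype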
U2OS [3] = assay: Multiplex assay against U2OS; settings: human, 10 µM, compound concentration 10 uM; outline: as §1
HEK-293T [4] = assay: Incucyte cell viability with HEK293T; settings: human, 10 µM, compound concentration 10 uM; note: filed as whole numbers so only -1 and 0 and 1 occur
Fibroblast [5] = assay: Incucyte cell viability with human fibroblast; settings: 10 µM, compound concentration 10 uM; note: filed as whole numbers so only -1 and 0 and 1 occur
U2OS [6] = assay: Incucyte cell viability with U2OS; settings: human, 10 µM, compound concentration 10 uM; note: filed as whole numbers so only -1 and 0 and 1 occur
[7] = 0 h, replicate number 1, timepoint 0 hours
[8] = 12 h, replicate number 1, timepoint 12 hours
[9] = 18 h, replicate number 1, timepoint 18 hours
[10] = 24 h, replicate number 1, timepoint 24 hours

SMILES: CN1CCN(Cc2ccc(-c3cnc4[nH]cc(-c5ccc6[nH]ccc6c5)c4c3)cc2)CC1
- Population Apoptotic (%) (Fibroblast [1]; 12 h, replicate 1): 47% and 85%
- Population Fragmented Nuclei (%) (Fibroblast [1]; 12 h, replicate 1): 27% and 39% and 35%
- Population Hoechst High Intensity Objects (%) (Fibroblast [1]; 12 h, replicate 1): 8% and 16% and 10%
- Population Normal (%) (Fibroblast [1]; 12 h, replicate 1): 91% and 83% and 89%
- Total Cell Count (Fibroblast [1]; 12 h, replicate 1): 208 and 291 and 107
- Population Apoptotic (%) (Fibroblast [1]; 12 h, replicate 2): 50% and 73%
- Population Mitotic Cells (%) (Fibroblast [1]; 12 h, replicate 2): 50% and 26%
- Population Normal (%) (Fibroblast [1]; 12 h, replicate 2): 69% and 64% and 94%
- Total Cell Count (Fibroblast [1]; 12 h, replicate 2): 113 and 71 and 76
- Population Apoptotic (%) (Fibroblast [1]; 24 h, replicate 1): 73% and 68% and 81%
- Population Fragmented Nuclei (%) (Fibroblast [1]; 24 h, replicate 1): 50% and 59% and 47%
- Population Hoechst High Intensity Objects (%) (Fibroblast [1]; 24 h, replicate 1): 16% and 23% and 25%
- Population Mitotic Cells (%) (Fibroblast [1]; 24 h, replicate 1): 26% and 31% and 18%
- Population Normal (%) (Fibroblast [1]; 24 h, replicate 1): 83% and 76% and 75%
- Population Apoptotic (%) (Fibroblast [1]; 24 h, replicate 2): 50% and 100%
- Population Healthy Nuclei (%) (Fibroblast [1]; 24 h, replicate 2): 24% and 25% and 11%
- Population Hoechst High Intensity Objects (%) (Fibroblast [1]; 24 h, replicate 2): 26% and 33% and 52%
- Population Normal (%) (Fibroblast [1]; 24 h, replicate 2): 73% and 66% and 47%
- Total Cell Count (Fibroblast [1]; 24 h, replicate 2): 136 and 91 and 73
- Population Fragmented Nuclei (%) (Fibroblast [1]; 48 h, replicate 1): 75%
- Population Healthy Nuclei (%) (Fibroblast [1]; 48 h, replicate 1): 13%
- Population Hoechst High Intensity Objects (%) (Fibroblast [1]; 48 h, replicate 1): 28%
- Population Membrane Permeable-Phenotype (%) (Fibroblast [1]; 48 h, replicate 1): 41%
- Population Normal (%) (Fibroblast [1]; 48 h, replicate 1): 71%
- Population Pyknosed Nuclei (%) (Fibroblast [1]; 48 h, replicate 1): 10%
- Population Tubulin-Different-Phenotype (%) (Fibroblast [1]; 48 h, replicate 1): 58%
- Total Cell Count (Fibroblast [1]; 48 h, replicate 1): 121
- Population Apoptotic (%) (Fibroblast [1]; 48 h, replicate 2): 100%
- Population Fragmented Nuclei (%) (Fibroblast [1]; 48 h, replicate 2): 79%
- Population Healthy Nuclei (%) (Fibroblast [1]; 48 h, replicate 2): 11%
- Population Hoechst High Intensity Objects (%) (Fibroblast [1]; 48 h, replicate 2): 40%
- Population Membrane Permeable-Phenotype (%) (Fibroblast [1]; 48 h, replicate 2): 0%
- Population Mitochondria Different-Phenotype (%) (Fibroblast [1]; 48 h, replicate 2): 0%
- Population Mitotic Cells (%) (Fibroblast [1]; 48 h, replicate 2): 0%
- Population Normal (%) (Fibroblast [1]; 48 h, replicate 2): 59%
- Population Pyknosed Nuclei (%) (Fibroblast [1]; 48 h, replicate 2): 8%
- Population Tubulin-Different-Phenotype (%) (Fibroblast [1]; 48 h, replicate 2): 50%
- Total Cell Count (Fibroblast [1]; 48 h, replicate 2): 57
- Population Fragmented Nuclei (%) (HEK-293T [2]; 12 h, replicate 1): 11% and 13% and 21%
- Population Hoechst High Intensity Objects (%) (HEK-293T [2]; 12 h, replicate 1): 16% and 24% and 18%
- Population Membrane Permeable-Phenotype (%) (HEK-293T [2]; 12 h, replicate 1): 20% and 12% and 28%
- Population Normal (%) (HEK-293T [2]; 12 h, replicate 1): 83% and 75% and 81%
- Population Pyknosed Nuclei (%) (HEK-293T [2]; 12 h, replicate 1): 59% and 81%
- Population Membrane Permeable-Phenotype (%) (HEK-293T [2]; 12 h, replicate 2): 0% and 15%
- Population Normal (%) (HEK-293T [2]; 12 h, replicate 2): 87% and 97%
- Population Tubulin-Different-Phenotype (%) (HEK-293T [2]; 12 h, replicate 2): 66% and 53% and 95%
- Population Fragmented Nuclei (%) (HEK-293T [2]; 24 h, replicate 1): 16%
- Population Hoechst High Intensity Objects (%) (HEK-293T [2]; 24 h, replicate 1): 29% and 32% and 15%
- Population Membrane Permeable-Phenotype (%) (HEK-293T [2]; 24 h, replicate 1): 11% and 15%
- Population Normal (%) (HEK-293T [2]; 24 h, replicate 1): 70% and 67% and 84%
- Population Membrane Permeable-Phenotype (%) (HEK-293T [2]; 24 h, replicate 2): 0% and 8% and 9%
- Population Normal (%) (HEK-293T [2]; 24 h, replicate 2): 78% and 93%
- Population Apoptotic (%) (HEK-293T [2]; 48 h, replicate 1): 90%
- Population Fragmented Nuclei (%) (HEK-293T [2]; 48 h, replicate 1): 29%
- Population Healthy Nuclei (%) (HEK-293T [2]; 48 h, replicate 1): 3%
- Population Hoechst High Intensity Objects (%) (HEK-293T [2]; 48 h, replicate 1): 31%
- Population Membrane Permeable-Phenotype (%) (HEK-293T [2]; 48 h, replicate 1): 0%
- Population Mitotic Cells (%) (HEK-293T [2]; 48 h, replicate 1): 9%
- Population Normal (%) (HEK-293T [2]; 48 h, replicate 1): 68%
- Population Pyknosed Nuclei (%) (HEK-293T [2]; 48 h, replicate 1): 66%
- Population Tubulin-Different-Phenotype (%) (HEK-293T [2]; 48 h, replicate 1): 80%
- Total Cell Count (HEK-293T [2]; 48 h, replicate 1): 216
- Population Apoptotic (%) (HEK-293T [2]; 48 h, replicate 2): 96%
- Population Fragmented Nuclei (%) (HEK-293T [2]; 48 h, replicate 2): 17%
- Population Healthy Nuclei (%) (HEK-293T [2]; 48 h, replicate 2): 7%
- Population Hoechst High Intensity Objects (%) (HEK-293T [2]; 48 h, replicate 2): 18%
- Population Membrane Permeable-Phenotype (%) (HEK-293T [2]; 48 h, replicate 2): 22%
- Population Mitochondria Different-Phenotype (%) (HEK-293T [2]; 48 h, replicate 2): 100%
- Population Mitotic Cells (%) (HEK-293T [2]; 48 h, replicate 2): 3%
- Population Normal (%) (HEK-293T [2]; 48 h, replicate 2): 81%
- Population Pyknosed Nuclei (%) (HEK-293T [2]; 48 h, replicate 2): 75%
- Population Tubulin-Different-Phenotype (%) (HEK-293T [2]; 48 h, replicate 2): 100%
- Total Cell Count (HEK-293T [2]; 48 h, replicate 2): 158
- Population Apoptotic (%) (U2OS [3]; 12 h, replicate 1): 81% and 75%
- Population Hoechst High Intensity Objects (%) (U2OS [3]; 12 h, replicate 1): 11% and 4% and 8%
- Population Membrane Permeable-Phenotype (%) (U2OS [3]; 12 h, replicate 1): 87% and 74% and 69%
- Population Mitochondria Different-Phenotype (%) (U2OS [3]; 12 h, replicate 1): 64% and 37%
- Population Mitotic Cells (%) (U2OS [3]; 12 h, replicate 1): 18% and 24% and 25%
- Population Normal (%) (U2OS [3]; 12 h, replicate 1): 88% and 95% and 91%
- Total Cell Count (U2OS [3]; 12 h, replicate 1): 171 and 167 and 190
- Population Fragmented Nuclei (%) (U2OS [3]; 12 h, replicate 2): 17% and 14% and 13%
- Population Hoechst High Intensity Objects (%) (U2OS [3]; 12 h, replicate 2): 6% and 15%
- Population Membrane Permeable-Phenotype (%) (U2OS [3]; 12 h, replicate 2): 40% and 72% and 63%
- Population Mitochondria Different-Phenotype (%) (U2OS [3]; 12 h, replicate 2): 100% and 96% and 36%
- Population Normal (%) (U2OS [3]; 12 h, replicate 2): 94% and 84%
- Total Cell Count (U2OS [3]; 12 h, replicate 2): 76 and 116 and 120
- Population Apoptotic (%) (U2OS [3]; 24 h, replicate 1): 98% and 93% and 64%
- Population Membrane Permeable-Phenotype (%) (U2OS [3]; 24 h, replicate 1): 100% and 90% and 39%
- Population Normal (%) (U2OS [3]; 24 h, replicate 1): 90% and 76% and 93%
- Total Cell Count (U2OS [3]; 24 h, replicate 1): 166 and 199 and 279
- Population Apoptotic (%) (U2OS [3]; 24 h, replicate 2): 95% and 100% and 66%
- Population Membrane Permeable-Phenotype (%) (U2OS [3]; 24 h, replicate 2): 40%
- Population Mitochondria Different-Phenotype (%) (U2OS [3]; 24 h, replicate 2): 39%
- Population Normal (%) (U2OS [3]; 24 h, replicate 2): 81% and 66% and 89%
- Population Tubulin-Different-Phenotype (%) (U2OS [3]; 24 h, replicate 2): 18%
- Total Cell Count (U2OS [3]; 24 h, replicate 2): 122 and 91 and 140
- Population Apoptotic (%) (U2OS [3]; 48 h, replicate 1): 100%
- Population Fragmented Nuclei (%) (U2OS [3]; 48 h, replicate 1): 31%
- Population Healthy Nuclei (%) (U2OS [3]; 48 h, replicate 1): 2%
- Population Hoechst High Intensity Objects (%) (U2OS [3]; 48 h, replicate 1): 14%
- Population Membrane Permeable-Phenotype (%) (U2OS [3]; 48 h, replicate 1): 66%
- Population Mitochondria Different-Phenotype (%) (U2OS [3]; 48 h, replicate 1): 100%
- Population Mitotic Cells (%) (U2OS [3]; 48 h, replicate 1): 0%
- Population Normal (%) (U2OS [3]; 48 h, replicate 1): 85%
- Population Pyknosed Nuclei (%) (U2OS [3]; 48 h, replicate 1): 66%
- Population Tubulin-Different-Phenotype (%) (U2OS [3]; 48 h, replicate 1): 100%
- Total Cell Count (U2OS [3]; 48 h, replicate 1): 148
- Population Fragmented Nuclei (%) (U2OS [3]; 48 h, replicate 2): 8%
- Population Healthy Nuclei (%) (U2OS [3]; 48 h, replicate 2): 64%
- Population Hoechst High Intensity Objects (%) (U2OS [3]; 48 h, replicate 2): 24%
- Population Membrane Permeable-Phenotype (%) (U2OS [3]; 48 h, replicate 2): 100%
- Population Normal (%) (U2OS [3]; 48 h, replicate 2): 75%
- Population Pyknosed Nuclei (%) (U2OS [3]; 48 h, replicate 2): 27%
- Population Tubulin-Different-Phenotype (%) (U2OS [3]; 48 h, replicate 2): 95%
- Total Cell Count (U2OS [3]; 48 h, replicate 2): 80
- Growth Rate (HEK-293T [4]; [7]): 0
- Growth Rate (HEK-293T [4]; 6 h, replicate number 2, timepoint 6 hours): 0
- Growth Rate (HEK-293T [4]; [8]): 0
- Growth Rate (HEK-293T [4]; [9]): 0
- Growth Rate (HEK-293T [4]; [10]): 0
- Growth Rate (Fibroblast [5]; [7]): 0
- Growth Rate (Fibroblast [5]; [8]): 0
- Growth Rate (Fibroblast [5]; [9]): 0
- Growth Rate (Fibroblast [5]; [10]): 0
- Growth Rate (U2OS [6]; 0 h, replicate number 2, timepoint 0 hours): 0
- Growth Rate (U2OS [6]; [8]): 1
- Growth Rate (U2OS [6]; [9]): 0
- Growth Rate (U2OS [6]; [10]): 0
